The source made the active and inactive calls. No cut-off for these calls is given here.

The target in series [1] is Kelch-like ECH-associated protein 1 (Homo sapiens) (UniProt Q14145). The series is described as follows: Binding affinity to Keap1 in human HaCaT cells assessed as induction of NRF2/ARE activation-mediated HO1 mRNA expression at 10 uM RT-PCR method. In kind it is cell-based. The following applies: TDE = time-dependent effect. The procedure, abridged:
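HaCaT cells were treated at 10 µM (DMSO, 1/1000) for 4, 8 and 12 h. Total RNA was analysed by SYBR real-time RT-PCR with HO-1-specific primers. Cycling was 95 °C for 5 min; 40 cycles of 95 °C 10 s, 59 °C 10 s, 72 °C 20 s; then 95 °C 10 s.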

In series [2] the test system is Mus musculus. The series is described as follows: Upregulation of GCLC expression in skin lysates of mouse at 10 umole applied topically up to 24 hrs by Western blot analysis. In kind it is functional, organism-based. The following applies: Zone of skin, Lysate. Background: A western blot detects proteins with antibodies after separation by electrophoresis.
The test system of series [3] is HaCaT. The series is described as follows: Cytotoxicity against human HaCaT cells assessed as reduction in cell viability at 10 uM after 24 hrs by MTT method. It is filed as cell-based. In short, it runs like this: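 HaCaT cells were seeded at 30,000 per well and exposed to agent at 10 µM for 24 h. After a PBS wash, cells were incubated with MTT (5 mg/ml) for 4 h, lysed in DMSO, and absorbance was read at 560 nm.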

Series [4] concerns Mus musculus. Nature of the series: Upregulation of NRF2 expression in skin lysates of mouse at 10 umole applied topically up to 24 hrs by Western blot analysis. In kind it is functional, organism-based. The following applies: Zone of skin, Lysate.
Series [5] concerns the target Kelch-like ECH-associated protein 1 (Homo sapiens) (UniProt Q14145). Nature of the series: Binding affinity to Keap1 in human HaCaT cells assessed as induction of NRF2/ARE activation-mediated HO1 expression at 10 uM after 6 to 24 hrs by Western blot analysis. In kind it is cell-based. In short, it runs like this:
(§1)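 HaCaT cells were grown in RPMI with 10% FBS and Pen/Strep and treated with agent from DMSO stock (1/1000 dilution), across concentrations for 24 h or over a time course. Cells were lysed in RIPA buffer and protein was measured by BCA. Equal amounts were separated by SDS-PAGE, blotted to PVDF, blocked in 5% milk/PBST, probed overnight at 4°C with HO-1 or NRF2 antibody, and detected by ECL. Actin served as loading control.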

The subject of series [6] is Mus musculus. The series is described as follows: Upregulation of HO-1 expression in skin lysates of mouse at 10 umole applied topically up to 24 hrs by Western blot analysis. It is filed as functional, organism-based. The following applies: Zone of skin, Lysate.
For series [7], the target named is T1, Nuclear factor erythroid 2-related factor 2 (Homo sapiens) (UniProt Q16236).
T1 sequence (whole entry): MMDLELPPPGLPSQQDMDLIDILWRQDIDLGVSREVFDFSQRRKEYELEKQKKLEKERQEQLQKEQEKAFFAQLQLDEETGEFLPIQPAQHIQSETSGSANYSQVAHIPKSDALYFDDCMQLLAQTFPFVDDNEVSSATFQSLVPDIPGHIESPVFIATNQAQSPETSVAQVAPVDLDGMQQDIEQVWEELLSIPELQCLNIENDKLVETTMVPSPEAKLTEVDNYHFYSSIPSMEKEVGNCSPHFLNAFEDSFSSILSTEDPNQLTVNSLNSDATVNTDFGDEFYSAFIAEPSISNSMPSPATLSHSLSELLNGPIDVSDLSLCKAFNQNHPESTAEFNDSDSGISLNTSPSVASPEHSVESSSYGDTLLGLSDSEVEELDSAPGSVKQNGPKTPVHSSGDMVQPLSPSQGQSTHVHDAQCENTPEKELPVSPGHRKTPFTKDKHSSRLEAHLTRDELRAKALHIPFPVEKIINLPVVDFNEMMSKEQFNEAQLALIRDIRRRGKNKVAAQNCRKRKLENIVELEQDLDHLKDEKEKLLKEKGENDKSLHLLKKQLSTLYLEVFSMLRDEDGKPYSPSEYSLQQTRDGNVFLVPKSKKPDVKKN
The series is described as follows: Binding affinity to NRF2 in human HaCaT cells at 10 nmol by immunoprecipitation assay. In kind it is cell-based. The procedure, abridged:
(§2)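 Lysate (800 µg) from confluent HaCaT cells in RIPA buffer was mixed with biotin or biotinylated agent (10 nmole each). Pull-down was done with streptavidin-agarose beads overnight at 4°C. Beads were washed in ice-cold PBS, and bound KEAP1 and NRF2 were detected by Western blot.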

For series [8], the target named is Kelch-like ECH-associated protein 1 (Homo sapiens) (UniProt Q14145). The series is described as follows: Binding affinity to Keap1 in human HaCaT cells at 10 nmol by immunoprecipitation assay. In kind it is cell-based. In short, it runs like this: as §2
Series [9] shares this target. The series is described as follows: Binding affinity to Keap1 in human HaCaT cells assessed as induction of NRF2/ARE activation-mediated HO1 expression at 1 to 10 uM after 24 hrs by Western blot analysis. In kind it is cell-based. In short, it runs like this: as §1
For series [10], the system named is HaCaT. Nature of the series: Induction of apoptosis in human HaCaT cells assessed as increase in cleaved PARP protein expression at 10 uM after 6 to 24 hrs by Western blot analysis. In kind it is cell-based. The procedure, abridged: (§3)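 HaCaT cells were exposed to agent or etoposide for various times. RIPA lysates were analysed by SDS-PAGE and Western blot with cleaved caspase-3 and cleaved PARP antibodies, with ECL detection and actin as loading control.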

For series [11], the target named is Kelch-like ECH-associated protein 1 (Homo sapiens) (UniProt Q14145). The series is described as follows: Binding affinity to Keap1 in human HaCaT cells assessed as activation of NRF2 by measuring nuclear translocation of NRF2 at 10 uM after 6 to 12 hrs by immunofluorescence assay. In kind it is cell-based. The procedure, abridged:
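Confluent HaCaT cells on glass were exposed to agent for 6 h and 12 h, blocked with 1% BSA for 30 min, and fixed with paraformaldehyde. They were incubated overnight at 4°C with NRF2 antibody, then with FITC-conjugated secondary antibody, and imaged by confocal microscopy.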

Series [12] relates to Mus musculus. The series is described as follows: Anti-carcinogenic effect in hairless mouse assessed as inhibition of number of DMBA/TPA-induced papilloma formation at 10 umol administered topically 3 times per week up to 10 weeks with TPA starting from 1 week post DMBA treatment. It is filed as functional, organism-based. In short, it runs like this:
(§4)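 Male hairless mice (6 weeks old at purchase, acclimated one week) received a single topical dose of DMBA (2 µmole) or acetone vehicle in week 1. From week 2, the back was treated with TPA (10 nmole) alone or with test agent (10 µmole), three times per week. Papillomas were counted manually at the end of each week. At sacrifice, skin was formalin-fixed, paraffin-embedded and H/E-stained for phase-contrast imaging.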

For series [13], the system named is Mus musculus. Nature of the series: Anti-carcinogenic effect in hairless mouse assessed as inhibition of incidence of DMBA/TPA-induced papilloma formation at 10 umol administered topically 3 times per week up to 10 weeks with TPA starting from 1 week post DMBA treatment. It is filed as functional, organism-based. In short, it runs like this: as §4
Series [14] has as its system Mus musculus. The series is described as follows: Anti-carcinogenic effect in hairless mouse assessed as inhibition of DMBA/TPA-induced papilloma growth at 10 umol administered topically 3 times per week up to 10 weeks with TPA starting from 1 week post DMBA treatment by hematoxylin/eosin staining based phase-contrast microscopic method. In kind it is functional, organism-based. The procedure, abridged:
as §4

The target of series [15] is Kelch-like ECH-associated protein 1 (Homo sapiens) (UniProt Q14145). Nature of the series: Binding affinity to Keap1 in human HaCaT cells assessed as induction of NRF2/ARE activation-mediated HO1 expression at 10 uM by Western blot analysis. In kind it is cell-based. The following applies: TDE = time-dependent effect. In short, it runs like this:
as §1

The subject of series [16] is HaCaT. Nature of the series: Cell cycle arrest in human HaCaT cells assessed as accumulation at G1/S phase at 10 uM after 24 hrs by propidium iodide staining based flow cytometry. In short, it runs like this:
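HaCaT cells were exposed to agent for 24 h, with etoposide as positive control. Cells (1x10⁶ per group) were fixed in PBS/70% EtOH (3:7), washed, stained with propidium iodide (20 µg/ml), and G1/S distribution was measured by flow cytometry.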
(In general: Flow cytometry measures light scatter and fluorescence of single cells or particles in a stream.)

Series [17] has as its system Mus musculus. Nature of the series: Downregulation of 4-HNE expression in skin lysates of DMBA/TPA-induced mouse skin carcinogenesis model at 10 umol administered topically 3 times per week up to 10 weeks with TPA starting from 1 week post DMBA treatment by immunofluorescence microscopic method. In kind it is functional, organism-based. The following applies: Zone of skin, Lysate. In short, it runs like this:
(§5)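 Skin came from the two-stage DMBA/TPA model in hairless mice: DMBA 2 µmole once topically, then TPA 10 nmole ± agent 10 µmole three times weekly. At sacrifice, skin was formalin-fixed and paraffin-embedded. Sections were incubated overnight at 4°C with 8-OH-G or 4-HNE primary antibody, then probed with FITC-conjugated secondary antibody for fluorescence imaging.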

The test system of series [18] is HaCaT. Nature of the series: Cytotoxicity against human HaCaT cells assessed as reduction in cell viability by measuring morphological changes at 10 uM after 24 hrs by phase contrast microscopic method. In kind it is cell-based. In short, it runs like this:
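HaCaT cells were exposed to agent or etoposide, and gross cell morphology was examined by phase-contrast microscopy.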

Series [19] relates to Mus musculus. Nature of the series: Downregulation of 8-OH-G expression in skin lysates of DMBA/TPA-induced mouse skin carcinogenesis model at 10 umol administered topically 3 times per week up to 10 weeks with TPA starting from 1 week post DMBA treatment by immunofluorescence microscopic method. In kind it is functional, organism-based. The following applies: Zone of skin, Lysate. In short, it runs like this:
as §5

Series [20] addresses Kelch-like ECH-associated protein 1 (Mus musculus) (UniProt Q9Z2X8). The series is described as follows: Binding affinity to Keap1 in NRF2+/+ MEF assessed as induction of NRF2/ARE activation-mediated HO1 expression at 10 uM up to 8 hrs by RT-PCR method. In kind it is cell-based.
The target is the same in series [21]. The series is described as follows: Binding affinity to Keap1 in NRF2+/+ MEF assessed as induction of NRF2/ARE activation-mediated HO1 expression at 10 uM after 24 hrs by Western blot analysis. It is filed as cell-based.
For series [22] the target is unchanged. Nature of the series: Binding affinity to Keap1 in NRF2-/- MEF assessed as induction of HO1 expression at 10 uM after 24 hrs by Western blot analysis. It is filed as cell-based.
For series [23], the system named is HaCaT. Nature of the series: Induction of apoptosis in human HaCaT cells assessed as increase in cleaved caspase-3 protein expression at 10 uM after 6 to 24 hrs by Western blot analysis. It is filed as cell-based. In short, it runs like this: as §3
The target of series [24] is Kelch-like ECH-associated protein 1 (Mus musculus) (UniProt Q9Z2X8). Nature of the series: Binding affinity to Keap1 in NRF2-/- MEF assessed as induction of NRF2/ARE activation-mediated HO1 expression at 10 uM up to 8 hrs by RT-PCR method. It is filed as cell-based.
Kelch-like ECH-associated protein 1 (Mus musculus), sequence (Q9Z2X8 whole entry): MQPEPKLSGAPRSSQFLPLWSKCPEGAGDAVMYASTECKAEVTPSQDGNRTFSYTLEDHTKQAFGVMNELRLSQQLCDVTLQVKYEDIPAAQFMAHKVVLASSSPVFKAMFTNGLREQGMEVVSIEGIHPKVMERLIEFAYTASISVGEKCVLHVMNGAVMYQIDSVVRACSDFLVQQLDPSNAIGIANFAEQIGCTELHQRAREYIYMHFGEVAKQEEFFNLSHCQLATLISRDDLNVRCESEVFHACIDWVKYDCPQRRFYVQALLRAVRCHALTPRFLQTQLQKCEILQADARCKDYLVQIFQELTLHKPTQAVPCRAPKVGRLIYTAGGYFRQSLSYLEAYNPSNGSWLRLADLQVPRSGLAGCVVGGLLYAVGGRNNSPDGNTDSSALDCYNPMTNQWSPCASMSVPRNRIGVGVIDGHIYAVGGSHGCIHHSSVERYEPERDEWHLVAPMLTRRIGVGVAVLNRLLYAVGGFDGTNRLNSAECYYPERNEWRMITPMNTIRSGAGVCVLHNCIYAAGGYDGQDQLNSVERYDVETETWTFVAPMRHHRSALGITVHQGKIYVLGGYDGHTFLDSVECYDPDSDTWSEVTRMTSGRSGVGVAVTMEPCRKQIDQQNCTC

Kelch-like ECH-associated protein 1 (Homo sapiens), sequence (Q14145 whole entry): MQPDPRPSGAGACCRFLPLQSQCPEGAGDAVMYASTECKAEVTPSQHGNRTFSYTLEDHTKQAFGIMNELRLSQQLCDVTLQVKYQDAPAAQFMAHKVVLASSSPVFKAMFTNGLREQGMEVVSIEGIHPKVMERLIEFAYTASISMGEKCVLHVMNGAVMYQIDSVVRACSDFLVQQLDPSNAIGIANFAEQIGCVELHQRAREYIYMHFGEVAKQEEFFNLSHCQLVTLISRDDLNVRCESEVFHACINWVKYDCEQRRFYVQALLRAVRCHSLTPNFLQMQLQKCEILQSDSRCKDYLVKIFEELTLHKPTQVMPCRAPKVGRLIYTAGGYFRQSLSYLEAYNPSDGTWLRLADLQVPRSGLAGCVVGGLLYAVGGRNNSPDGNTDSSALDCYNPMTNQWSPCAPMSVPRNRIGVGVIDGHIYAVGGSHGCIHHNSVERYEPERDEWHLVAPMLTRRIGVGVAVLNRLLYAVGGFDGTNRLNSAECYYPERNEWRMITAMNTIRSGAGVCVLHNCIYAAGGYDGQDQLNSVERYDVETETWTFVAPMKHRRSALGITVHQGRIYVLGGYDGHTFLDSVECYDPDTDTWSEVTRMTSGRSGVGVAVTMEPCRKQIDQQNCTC

For `CCCCCCCCCCCC/C=C1/C(=O)O[C@@H](C)[C@H]1O`, the results for the Activity result in series [1] and in series [3] were “Tde” and “Non-Toxic”, respectively. The result in series [2], in [4], in series [5] and in series [6] was Active.

Take `CCCCCCCCC/C=C1/C(=O)O[C@@H](C)[C@H]1O`: the Activity entry in [1] was “Tde”; in series [3] it was “Non-Toxic”. Further, in [5], the result was Active.

On to `C[C@@H]1OC(=O)/C(=C/CCCCCCCCCCCCNC(=O)CCCC[C@@H]2SC[C@@H]3NC(=O)N[C@@H]32)[C@@H]1O`, for which the result in series [7] was inactive. The result in series [8] was Active.

Consider `CCCCCCCCCCCCC/C=C1/C(=O)O[C@@H](C)[C@H]1O`, for which the outcome in series [9], in [11], in [2], in series [17], in [19] and in [20] was Active. Also, the outcome in series [21], in [4] and in [6] was Active. Also, the Activity entry is “Non-Toxic” in [10]; “Tde” in series [15]; “Non-Toxic” in series [16]; “Non-Toxic” in series [18]; “Non-Toxic” in [3]; “Non-Toxic” in series [23]. For the same compound, the inhibition entry in series [12], in series [13] and in series [14] was “Active” each time. The outcome in series [22] and in series [24] was inactive.

In the case of `CCCCCCCCCCCCC/C=C1/C(=O)O[C@@H](C)[C@@H]1O`, in [5], the result was Active.

For `CCCCCCCCCCCCC/C=C1/C(=O)O[C@@H](C)[C@H]1OC(=O)CC(C)C`, in series [5], the outcome was inactive.

Consider `CCCCC/C=C1/C(=O)O[C@@H](C)[C@H]1O`, for which the outcome in series [5] was inactive.

Turning to `CCCCCCCCCCCCC/C=C1\C(=O)O[C@@H](C)[C@H]1O`, the result in series [5] was Active.

Regarding `CCCCCCCCCC/C=C1/C(=O)O[C@@H](C)[C@H]1O`, the Activity result was “Tde” in series [1] and “Non-Toxic” in series [3]. Further, the result in [5] was Active.

In the case of `CCCCCCCCCCCCC/C=C1\C[C@H](C)OC1=O`, in [5], the outcome was inactive.

Take `CCCCCCCCCCCCCC[C@@H]1C[C@H](O)OC1=O`: in series [5], the result was inactive.

`CCCCCCCCCCCCCC[C@H]1C(=O)O[C@@H](O)[C@H]1O`: the outcome in series [5] was inactive.

Consider `CCC/C=C1/C(=O)O[C@@H](C)[C@H]1O`, for which, in [5], the result was inactive.

With `CCCCCCCCCCC/C=C1/C(=O)O[C@@H](C)[C@H]1O`, the Activity result is “Tde” in series [1] and “Non-Toxic” in series [3]. Also, the result in [5] was Active.

The values above are taken from ChEMBL document CHEMBL4196072, “Marliolide inhibits skin carcinogenesis by activating NRF2/ARE to induce heme oxygenase-1” (Eur J Med Chem, 2018).
